Data taken from ChEMBL document CHEMBL1938395, “New benzimidazole derivatives as antiplasmodial agents and plasmepsin inhibitors: synthesis and analysis of structure-activity relationships” (Bioorg Med Chem Lett, 2012).

Key:
Plasmepsin II = Plasmepsin II (Plasmodium falciparum, UniProt P46925); test: Inhibition of Plasmodium falciparum plasmepsin-2 using DABCYL-Glu-Arg-Nle-Phe-Leu-Ser-Phe-Pro-EDANS as substrate by FRET analysis
Method in brief: (§1)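 Enzyme (plasmepsin II or cathepsin D) at 1.2 nM with 1.0 µM FRET substrate in 0.1 M sodium acetate pH 5.0, 10% glycerol, 0.01% Tween 20. Compounds were dissolved in DMSO and added before substrate, at 5.0% final DMSO. Fluorescence was read at excitation 336 nm and emission 490 nm. Triplicates.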

Plasmodium falciparum [1] = test: Antiplasmodial activity against late ring stage Plasmodium falciparum HB3 assessed as [3H]hypoxanthine incorporation after 24 hrs by scintillation counting; type: functional, organism-based
Method in brief: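 Late ring stage cultures at 0.5% parasitemia were exposed to a range of compound concentrations in hypoxanthine-free rich medium for 42 h. 0.5 µCi [3H]hypoxanthine was then added and incubation continued for 24 h. Cells were harvested on glass fiber paper and counted by scintillation. Percent inhibition of uptake versus concentration was fitted with a modified dose–response logistic equation for IC50.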

Cathepsin D = Cathepsin D (Homo sapiens, UniProt P07339); test: Inhibition of human cathepsin D using DABCYL-Glu-Arg-Nle-Phe-Leu-Ser-Phe-Pro-EDANS as substrate by FRET analysis; method in brief: as §1
Sequence of Cathepsin D (P07339 65-162 limits assumed): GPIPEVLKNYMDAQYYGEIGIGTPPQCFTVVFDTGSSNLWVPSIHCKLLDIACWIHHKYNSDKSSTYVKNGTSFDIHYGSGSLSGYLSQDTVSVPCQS
Sequence of Cathepsin D (P07339 169-412 limits assumed): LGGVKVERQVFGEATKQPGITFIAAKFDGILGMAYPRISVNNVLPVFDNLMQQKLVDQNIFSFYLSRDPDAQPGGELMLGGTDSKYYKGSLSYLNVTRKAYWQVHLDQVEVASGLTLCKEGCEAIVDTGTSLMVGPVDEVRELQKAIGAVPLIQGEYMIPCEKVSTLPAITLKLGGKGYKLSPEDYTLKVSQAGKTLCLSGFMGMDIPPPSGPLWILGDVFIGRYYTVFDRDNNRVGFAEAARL

Plasmodium falciparum [2] = test: Antiplasmodial activity against late ring stage Plasmodium falciparum HB3 after 1 hr by acridine orange staining-based flow cytometric analysis; type: functional, organism-based; details: HB3, 1 h

Sequence of Plasmepsin II (P46925 whole entry): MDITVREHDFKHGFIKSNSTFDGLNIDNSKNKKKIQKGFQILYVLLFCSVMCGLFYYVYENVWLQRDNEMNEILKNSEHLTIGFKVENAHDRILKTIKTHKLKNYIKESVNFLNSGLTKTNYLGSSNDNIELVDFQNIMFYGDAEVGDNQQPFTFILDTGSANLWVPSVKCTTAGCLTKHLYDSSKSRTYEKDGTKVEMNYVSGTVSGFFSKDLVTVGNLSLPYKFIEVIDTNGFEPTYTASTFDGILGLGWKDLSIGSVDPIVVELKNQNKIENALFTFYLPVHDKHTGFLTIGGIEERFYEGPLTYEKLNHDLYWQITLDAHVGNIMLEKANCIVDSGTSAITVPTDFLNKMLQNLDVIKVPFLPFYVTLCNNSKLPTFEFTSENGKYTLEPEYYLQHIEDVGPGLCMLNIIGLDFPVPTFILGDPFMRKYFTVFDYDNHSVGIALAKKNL

IC50 (Plasmepsin II) [µM]	IC50 (Plasmodium falciparum [1]) [µM]	IC50 (Cathepsin D) [µM]	IC50 (Plasmodium falciparum [2]) [µM]	Compound
20.4	≥ 3	21.2	–	O=C(Cn1c(-c2ccccn2)nc2ccccc21)c1cccc([N+](=O)[O-])c1
21.2	0.7	31.9	–	O=C(Cn1c(-c2ccccn2)nc2ccccc21)c1ccc(Cl)cc1
30.6	≥ 3	39.2	–	O=C(Cn1c(-c2ccccn2)nc2ccccc21)c1ccccc1[N+](=O)[O-]
10	3	31.9	–	O=C(Cn1c(-c2ccccn2)nc2ccccc21)c1ccc(F)cc1
48	≥ 3	44.5	–	O=C(Cn1c(-c2ccccn2)nc2ccccc21)c1ccc(F)cc1F
10	≥ 3	39.2	–	O=C(Cn1c(-c2ccccn2)nc2ccccc21)c1ccccc1
14.7	0.16	2	0.166	O=C(Cn1c(-c2ccccn2)nc2ccccc21)c1ccc(-c2ccccc2)cc1
37.7	≤ 3	14.2	–	COc1ccc(C(=O)Cn2c(-c3ccccn3)nc3ccccc32)cc1
34	≤ 3	21.2	–	COc1ccc(OC)c(C(=O)Cn2c(-c3ccccn3)nc3ccccc32)c1

Compound	IC50 (Plasmepsin II) [µM]	IC50 (Plasmodium falciparum [1]) [µM]	IC50 (Cathepsin D) [µM]	IC50 (Plasmodium falciparum [2]) [µM]
O=C(Cn1c(-c2ccccn2)nc2ccccc21)c1ccc(O)c(O)c1	19.6	≥ 3	28.5	–
O=C(Cn1c(-c2ccccn2)nc2ccccc21)c1ccc([N+](=O)[O-])cc1	30.5	2.1	17.8	–
